Experimental data as given in ChEMBL document CHEMBL5325390, “1,2,4-Triazole-3-thione analogues with an arylakyl group at position 4 as metallo-β-lactamase inhibitors” (Bioorg Med Chem, 2022).

Experiments:
[1] = target: Beta-lactamase VIM-1 (Bacteria, UniProt Q8GDC1); assay: Binding affinity to VIM-1 (unknown origin) expressed in Escherichia coli BL21(DE3) assessed as inhibition constant by measuring rate of substrate hydrolysis by UV-Vis spectrophotometric analysis
How it was run: (§1)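 Purified MBL (1–70 nM) with 150 µM imipenem or meropenem as reporter substrate, 50 mM HEPES pH 7.5, 30 °C. Hydrolysis followed by absorbance at 300 nm without and with inhibitor (0.5 µM–1 mM). Ki from the slope of v0/vi vs [I] under a competitive model, or from Dixon plots varying inhibitor and substrate. […] Triplicate, mean ± SD.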

[2] = Binding affinity to VIM-2 (unknown origin) expressed in Escherichia coli BL21(DE3) assessed as inhibition constant by measuring rate of substrate hydrolysis by UV-Vis spectrophotometric analysis; how it was run: as §1
[3] = Binding affinity to VIM-4 (unknown origin) expressed in Escherichia coli BL21(DE3) assessed as inhibition constant by measuring rate of substrate hydrolysis by UV-Vis spectrophotometric analysis; how it was run: as §1
[4] = target: Metallo-beta-lactamase type 2 (Bacteria, UniProt C7C422); assay: Binding affinity to NDM1 (unknown origin) expressed in Escherichia coli BL21(DE3) assessed as inhibition constant by measuring rate of substrate hydrolysis by UV-Vis spectrophotometric analysis; details: read-out: Ki; how it was run: as §1
Sequence of Metallo-beta-lactamase type 2 (C7C422 whole entry): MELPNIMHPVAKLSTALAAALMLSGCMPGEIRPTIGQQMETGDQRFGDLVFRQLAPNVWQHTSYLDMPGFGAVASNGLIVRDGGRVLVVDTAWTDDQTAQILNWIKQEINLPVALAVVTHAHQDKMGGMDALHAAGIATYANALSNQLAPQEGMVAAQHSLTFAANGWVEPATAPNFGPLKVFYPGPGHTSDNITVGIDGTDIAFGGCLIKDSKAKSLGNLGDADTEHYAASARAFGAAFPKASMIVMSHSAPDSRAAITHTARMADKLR

[5] = system: Klebsiella pneumoniae; assay: Antimicrobial synergistic activity against blaVIM-1-producing multidrug-resistant Klebsiella pneumoniae 7023 clinical isolate assessed as meropenem MIC at 32 ug/ml by CLSI based broth microdilution method (reference value: 16 ug/ml); format: functional; details: dose 32 µg/ml
[6] = system: Klebsiella pneumoniae; assay: Antimicrobial synergistic activity against blaVIM-4-producing multidrug-resistant Klebsiella pneumoniae VA416/02 clinical isolate assessed as meropenem MIC at 32 ug/ml by CLSI based broth microdilution method (reference value: 16 ug/ml); format: functional; details: dose 32 µg/ml
[7] = system: Escherichia coli; assay: Synergistic antimicrobial activity against blaNDM-1-producing multidrug-resistant Escherichia coli SI-004M clinical isolate assessed as meropenem MIC at 32 ug/ml by CLSI based microdilution method (reference value: 64 ug/ml); format: functional; details: dose 32 µg/ml
[8] = target: T1, Angiotensin-converting enzyme (Oryctolagus cuniculus) (UniProt P12822); assay: Inhibition of rabbit lung angiotensin-converting enzyme at 100 uM using Abz-Gly-Phe-(NO2)-Pro as substrate by fluorescence based microplate reader analysis relative to control; format: tissue-based
T1 sequence (whole entry): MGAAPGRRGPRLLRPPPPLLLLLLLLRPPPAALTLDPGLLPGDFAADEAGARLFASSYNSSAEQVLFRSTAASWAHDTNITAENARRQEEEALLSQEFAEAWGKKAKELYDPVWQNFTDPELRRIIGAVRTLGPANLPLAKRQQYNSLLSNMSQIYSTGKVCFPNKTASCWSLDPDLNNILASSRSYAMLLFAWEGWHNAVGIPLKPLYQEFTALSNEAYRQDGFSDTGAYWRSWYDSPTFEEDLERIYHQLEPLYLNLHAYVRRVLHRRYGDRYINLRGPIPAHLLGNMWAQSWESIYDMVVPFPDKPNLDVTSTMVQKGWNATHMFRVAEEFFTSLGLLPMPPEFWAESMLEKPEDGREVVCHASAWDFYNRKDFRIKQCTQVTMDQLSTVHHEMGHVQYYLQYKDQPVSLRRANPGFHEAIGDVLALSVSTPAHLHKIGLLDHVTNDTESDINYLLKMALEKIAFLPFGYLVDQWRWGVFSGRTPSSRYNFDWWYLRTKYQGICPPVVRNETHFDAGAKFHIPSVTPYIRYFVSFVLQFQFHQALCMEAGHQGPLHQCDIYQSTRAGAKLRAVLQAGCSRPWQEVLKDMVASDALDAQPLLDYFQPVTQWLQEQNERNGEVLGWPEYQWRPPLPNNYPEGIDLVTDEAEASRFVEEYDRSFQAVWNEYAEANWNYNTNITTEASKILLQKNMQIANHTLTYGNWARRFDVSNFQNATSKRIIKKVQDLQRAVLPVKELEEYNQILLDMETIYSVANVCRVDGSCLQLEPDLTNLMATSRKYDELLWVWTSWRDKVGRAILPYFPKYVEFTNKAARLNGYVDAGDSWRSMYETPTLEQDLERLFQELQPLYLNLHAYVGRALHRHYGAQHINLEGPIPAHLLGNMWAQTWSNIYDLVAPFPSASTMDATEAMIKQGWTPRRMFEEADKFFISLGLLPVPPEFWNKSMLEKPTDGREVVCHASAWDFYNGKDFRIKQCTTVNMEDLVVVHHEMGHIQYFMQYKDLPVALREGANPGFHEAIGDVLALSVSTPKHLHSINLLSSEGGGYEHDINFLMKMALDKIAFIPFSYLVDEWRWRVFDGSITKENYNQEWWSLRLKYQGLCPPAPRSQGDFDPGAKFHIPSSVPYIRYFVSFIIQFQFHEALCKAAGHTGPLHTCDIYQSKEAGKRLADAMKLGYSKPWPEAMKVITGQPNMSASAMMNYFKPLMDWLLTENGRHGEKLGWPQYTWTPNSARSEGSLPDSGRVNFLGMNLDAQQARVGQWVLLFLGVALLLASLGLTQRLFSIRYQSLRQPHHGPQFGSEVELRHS
How it was run: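 Rabbit lung ACE, 1.5 mU per well, in 150 mM Tris, 750 mM NaCl, pH 8.3, with Abz-Gly-Phe(NO2)-Pro substrate. Blank-corrected fluorescence of released Abz-Gly-OH (ex 316, em 413 nm) followed up to 90 min. Test compounds at 100 µM; captopril control at 100 nM. Inhibition % = 100 − (vi/v0 × 100).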

[9] = target: T2, Angiotensin-converting enzyme (Oryctolagus cuniculus, UniProt P12822); assay: Binding affinity to rabbit lung angiotensin-converting enzyme assessed as inhibition constant
T2 sequence (P12822 whole entry): T1 sequence (whole entry)

[10] = system: HeLa; assay: Cytotoxicity against human HeLa cells assessed as induction of cell lysis upto 250 uM measured for 72 hrs by realtime-glo MT assay; format: toxicity, cell-based
How it was run: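 HeLa cells at 1,500 cells/well exposed to compound up to 250 µM for up to 72 h. Viability read by RealTime-Glo MT luminescent assay. Triplicate.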

[11] = system: metallo-β-lactamase IMP-1 (Pseudomonas aeruginosa); assay: Inhibition of IMP1 (unknown origin) expressed in Escherichia coli BL21(DE3) assessed as substrate hydrolysis at 100 uM by UV-Vis spectrophotometric analysis relative to control
[12] = system: metallo-β-lactamase IMP-1 (Pseudomonas aeruginosa); assay: Inhibition of IMP1 (unknown origin) expressed in Escherichia coli BL21(DE3) assessed as substrate hydrolysis at 200 uM by UV-Vis spectrophotometric analysis relative to control
[13] = target: T1, Angiotensin-converting enzyme (Oryctolagus cuniculus); details: Lung, dose 100.0 nM
[14] = Binding affinity to IMP1 (unknown origin) expressed in Escherichia coli BL21(DE3) assessed as inhibition constant by measuring rate of substrate hydrolysis by UV-Vis spectrophotometric analysis; details: read-out: Ki; how it was run: as §1
[15] = target: Metallo-beta-lactamase type 2 (Bacteria) (UniProt C7C422); assay: Inhibition of NDM1 (unknown origin) expressed in Escherichia coli BL21(DE3) assessed as substrate hydrolysis at 100 uM by UV-Vis spectrophotometric analysis relative to control
Sequence of Metallo-beta-lactamase type 2 (Bacteria) (C7C422 whole entry): as the sequence (C7C422 whole entry) above
How it was run: (§2)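 Single-point screen at 100 or 200 µM inhibitor against purified MBL (1–70 nM) with 150 µM imipenem or meropenem reporter substrate, 50 mM HEPES pH 7.5, 30 °C. Initial hydrolysis rate read by absorbance at 300 nm and compared with the uninhibited reaction. Triplicate.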

[16] = system: Klebsiella pneumoniae; assay: Synergistic antimicrobial activity against blaVIM-4-producing multidrug-resistant Klebsiella pneumoniae VA416/02 clinical isolate assessed as fractional inhibitory concentration index in presence of meropenem by checkerboard assay; format: functional
[17] = system: metallo-β-lactamase L1 (Stenotrophomonas maltophilia); assay: Inhibition of L1 (unknown origin) expressed in Escherichia coli BL21(DE3) assessed as substrate hydrolysis at 100 uM by UV-Vis spectrophotometric analysis relative to control
[18] = target: Beta-lactamase VIM-1 (Bacteria) (UniProt Q8GDC1); assay: Inhibition of VIM-1 (unknown origin) expressed in Escherichia coli BL21(DE3) assessed as substrate hydrolysis at 100 uM by UV-Vis spectrophotometric analysis relative to control; how it was run: as §2
[19] = target: Beta-lactamase VIM-1 (Bacteria) (UniProt Q8GDC1); assay: Inhibition of VIM-1 (unknown origin) expressed in Escherichia coli BL21(DE3) assessed as substrate hydrolysis at 200 uM by UV-Vis spectrophotometric analysis relative to control; how it was run: as §2
[20] = target: Metallo-beta-lactamase type 2 (Bacteria) (UniProt C7C422); assay: Inhibition of NDM1 (unknown origin) expressed in Escherichia coli BL21(DE3) assessed as substrate hydrolysis at 200 uM by UV-Vis spectrophotometric analysis relative to control; how it was run: as §2
[21] = system: metallo-β-lactamase VIM-2 (Pseudomonas aeruginosa); assay: Inhibition of VIM-2 (unknown origin) expressed in Escherichia coli BL21(DE3) assessed as substrate hydrolysis at 100 uM by UV-Vis spectrophotometric analysis relative to control
[22] = system: metallo-β-lactamase VIM-2 (Pseudomonas aeruginosa); assay: Inhibition of VIM-2 (unknown origin) expressed in Escherichia coli BL21(DE3) assessed as substrate hydrolysis at 200 uM by UV-Vis spectrophotometric analysis relative to control
[23] = system: metallo-β-lactamase VIM-4 (Pseudomonas aeruginosa); assay: Inhibition of VIM-4 (unknown origin) expressed in Escherichia coli BL21(DE3) assessed as substrate hydrolysis at 100 uM by UV-Vis spectrophotometric analysis relative to control
[24] = system: metallo-β-lactamase VIM-4 (Pseudomonas aeruginosa); assay: Inhibition of VIM-4 (unknown origin) expressed in Escherichia coli BL21(DE3) assessed as substrate hydrolysis at 200 uM by UV-Vis spectrophotometric analysis relative to control

Row | inhibition [11] | inhibition [12] | inhibition [15] | inhibition [18] | inhibition [19] | inhibition [20] | inhibition [21] | inhibition [22] | inhibition [23] | SMILES | Ki [1] | Ki [2] | Ki [3] | Ki [4] | MIC [5] | MIC [6] | MIC [7] | inhibition [8] | Ki [9] | Ki [14] | FIC [16] | other results
1 | < 30% | < 50% | < 30% | < 30% | < 50% | < 50% | < 30% | < 50% | < 30% | S=c1[nH]nc(Cc2ccccc2)n1CCc1ccccc1 |  |  |  |  |  |  |  |  |  |  |  | inhibition [24]: < 50%
2 | < 30% | < 50% | < 30% | < 30% | < 50% | < 50% | < 30% | < 50% | < 30% | S=c1[nH]nc(-c2cc3ccccc3[nH]2)n1-c1ccc(OCc2ccccc2)cc1 |  |  |  |  |  |  |  |  |  |  |  | inhibition [24]: < 50%

Further lines, the compound ahead of its results:

Row | SMILES | inhibition [11] | inhibition [12] | inhibition [15] | inhibition [18] | inhibition [19] | inhibition [20] | inhibition [21] | inhibition [22] | inhibition [23] | Ki [1] | Ki [2] | Ki [3] | Ki [4] | MIC [5] | MIC [6] | MIC [7] | inhibition [8] | Ki [9] | Ki [14] | FIC [16] | other results
3 | Oc1ccc(CCn2c(-c3cccc(-c4ccccc4)c3)n[nH]c2=S)c(O)c1 | < 30% | < 50% |  |  |  |  |  |  |  | 410 nM | 1300 nM | 820 nM | 14300 nM | 2 µg/mL | 4 µg/mL | 32 µg/mL | 35% | 55000 nM |  |  | Activity [10]: Non-Toxic
4 | C[C@H](CS)C(=O)N1CCC[C@H]1C(=O)O |  |  |  |  |  |  |  |  |  |  |  |  |  |  |  |  |  |  |  |  | inhibition [13]: 96%
5 | S=c1[nH]nc(-c2ccccc2)n1CCCc1ccccc1 |  |  | < 30% |  |  |  |  |  |  | 560 nM | 740 nM | 900 nM |  | 2 µg/mL | 2 µg/mL | 64 µg/mL | 50% | 30000 nM | 14000 nM | 0.25 | inhibition [17]: < 30%
6 | Oc1ccc(CCn2c(-c3cccc(-c4ccccc4)c3)n[nH]c2=S)cc1O |  |  |  |  |  |  |  |  |  | 1300 nM | 1700 nM | 680 nM | 17400 nM | 16 µg/mL | 2 µg/mL | 32 µg/mL |  |  | 9200 nM | 0.48 | 
